From ChEMBL document CHEMBL4138193, “Novel indole and triazole based hybrid molecules exhibit potent anti-adipogenic and antidyslipidemic activity by activating Wnt3a/β-catenin pathway” (Eur J Med Chem, 2018)
The source made the active and inactive calls. The calls are words filed in the database; no cut-off is given here.

Columns and labels:
3T3-L1 [1] = test: Anti-adipogenic activity in mouse differentiated 3T3L1 cells assessed as inhibition of adipogenesis at 20 uM after 20 mins by Oil Red O staining based assay; format: functional
In short: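 3T3-L1 preadipocytes given 20 µM compound with differentiation media. Oil red O stain (20 min) extracted, absorbance at 492 nm measured against MDI+ control, n=3, mean ± SD, Student t test.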

3T3-L1 [2] = test: Anti-adipogenic activity in mouse 3T3L1 cells assessed as inhibition of adipogenesis after 20 mins by Oil Red O staining based assay; format: functional, cell-based; details: 3T3-L1, 20 min
In short: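 3T3-L1 preadipocytes differentiated with compound at 0.1, 1, 3, 10, 30, 100 and 300 µM. Oil red O absorbance read at 492 nm, concentrations log-transformed and fitted by non-linear regression to give IC50. Two to three independent experiments, mean ± SEM.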

Syrian golden hamster [3] = test: Induction of reverse cholestrol transport in high fat diet-induced dyslipidemia Syrian Golden hamster model assessed as increase in SCARB1 mRNA expression in liver at 100 mg/kg, po administered for 1 week by qRT-PCR analysis; format: functional, organism-based; details: Mesocricetus auratus
Syrian golden hamster [4] = test: Induction of reverse cholestrol transport in high fat diet-induced dyslipidemia Syrian Golden hamster model assessed as decrease in CYP7A1 mRNA expression in liver at 100 mg/kg, po administered for 1 week by qRT-PCR analysis; format: functional, organism-based; details: Mesocricetus auratus
Syrian golden hamster [5] = test: Induction of reverse cholestrol transport in high fat diet-induced dyslipidemia Syrian Golden hamster model assessed as increase in ABCA1 mRNA expression in eWAT at 100 mg/kg, po administered for 1 week by qRT-PCR analysis; format: functional, organism-based; details: Mesocricetus auratus
Syrian golden hamster [6] = test: Induction of reverse cholestrol transport in high fat diet-induced dyslipidemia Syrian Golden hamster model assessed as increase in ABCG5 mRNA expression in eWAT at 100 mg/kg, po administered for 1 week by qRT-PCR analysis; format: functional, organism-based; details: Mesocricetus auratus
Syrian golden hamster [7] = test: Induction of reverse cholestrol transport in high fat diet-induced dyslipidemia Syrian Golden hamster model assessed as decrease in NPCL1 mRNA expression in liver at 100 mg/kg, po administered for 1 week by qRT-PCR analysis; format: functional, organism-based; details: Mesocricetus auratus
Syrian golden hamster [8] = test: Induction of reverse cholestrol transport in high fat diet-induced dyslipidemia Syrian Golden hamster model assessed as increase in ABCG8 mRNA expression in eWAT at 100 mg/kg, po administered for 1 week by qRT-PCR analysis; format: functional, organism-based; details: Mesocricetus auratus
Syrian golden hamster [9] = test: Induction of reverse cholestrol transport in high fat diet-induced dyslipidemia Syrian Golden hamster model assessed as increase in LCAT mRNA expression in liver at 100 mg/kg, po administered for 1 week by qRT-PCR analysis; format: functional, organism-based; details: Mesocricetus auratus
Syrian golden hamster [10] = test: Induction of reverse cholestrol transport in high fat diet-induced dyslipidemia Syrian Golden hamster model assessed as decrease in CETP mRNA expression in liver at 100 mg/kg, po administered for 1 week by qRT-PCR analysis; format: functional, organism-based; details: Mesocricetus auratus

Row | SMILES | inhibition at 20 µM (3T3-L1 [1]) | further results
1 | COc1cc(OC)c(Cn2cc(CN(Cc3cn(S(=O)(=O)c4ccc(C)cc4)c4ccccc34)S(=O)(=O)c3ccc(C)cc3)nn2)c(OC)c1 | -22% | –
2 | Cc1ccc(S(=O)(=O)N(Cc2cn(Cc3ccccc3)nn2)Cc2c(-c3ccccc3)c3ccccc3n2S(=O)(=O)c2ccc(C)cc2)cc1 | 0.03% | –
3 | Cc1ccc(S(=O)(=O)n2cc(CN(Cc3cn(Cc4cccc(F)c4F)nn3)C(=O)C(F)(F)F)c3ccccc32)cc1 | 31.9% | IC50 (3T3-L1 [2]): 19.1 µM
4 | O=S(=O)(c1ccc(F)cc1)n1cc(CNCc2cccc(F)c2F)c2ccccc21 | 21% | IC50 (3T3-L1 [2]): 12.4 µM
5 | CC(=O)N(Cc1cccc(F)c1F)Cc1cn(S(=O)(=O)c2ccc(C)cc2)c2ccccc12 | 57.5% | IC50 (3T3-L1 [2]): 17.5 µM
6 | CC(=O)N(Cc1cccc(F)c1F)Cc1cn(S(=O)(=O)c2ccc(F)cc2)c2ccccc12 | 25.8% | IC50 (3T3-L1 [2]): 10.6 µM
7 | O=C(N(Cc1cccc(F)c1F)Cc1cn(S(=O)(=O)c2ccc(F)cc2)c2ccccc12)C(F)(F)F | -52.3% | –
8 | COc1ccc(Cn2cc(CN(Cc3cn(S(=O)(=O)c4ccc(C)cc4)c4ccccc34)S(=O)(=O)c3ccc(C)cc3)nn2)c(OC)c1OC | -18% | –
9 | Fc1ccc(CNCc2cccc(F)c2F)cc1 | -53.4% | –
10 | O=C(N(Cc1ccc(F)cc1)Cc1cccc(F)c1F)C(F)(F)F | -39.8% | –
11 | COc1ccc(Cn2cc(CN(Cc3cn(S(=O)(=O)c4ccc(C)cc4)c4ccccc34)S(=O)(=O)c3ccc(C)cc3)nn2)c(OC)c1 | 7.6% | –
12 | Cc1ccc(S(=O)(=O)n2cc(CN(Cc3cccc(F)c3F)S(C)(=O)=O)c3ccccc32)cc1 | -3.3% | –
13 | Cc1ccc(S(=O)(=O)N(Cc2ccc(F)cc2)Cc2cccc(F)c2F)cc1 | -97.7% | –
14 | Cc1ccc(S(=O)(=O)n2cc(CNCc3cccc(F)c3F)c3ccccc32)cc1 | 46% | IC50 (3T3-L1 [2]): 30 µM
15 | COc1cc(Cn2cc(CN(Cc3c(-c4ccccc4)c4ccccc4n3S(=O)(=O)c3ccc(C)cc3)S(=O)(=O)c3ccc(C)cc3)nn2)cc(OC)c1OC | -10.9% | –
16 | CC(=O)N(Cc1cn(Cc2cccc(F)c2F)nn1)Cc1cn(S(=O)(=O)c2ccc(C)cc2)c2ccccc12 | 39.5% | IC50 (3T3-L1 [2]): 9.1 µM
17 | Cc1ccc(S(=O)(=O)N(Cc2cn(Cc3ccccc3)nn2)Cc2c(C)c3ccccc3n2S(=O)(=O)c2ccc(C)cc2)cc1 | -5.9% | –
18 | Cc1ccc(S(=O)(=O)N(Cc2cn(Cc3ccc(F)cc3)nn2)Cc2c(-c3ccccc3)c3ccccc3n2S(=O)(=O)c2ccc(C)cc2)cc1 | -7.6% | –
19 | Fc1cccc(CNCc2c[nH]c3ccccc23)c1F | -1.7% | –
20 | Cc1ccc(S(=O)(=O)n2cc(CN(Cc3cccc(F)c3F)C(=O)C(F)(F)F)c3ccccc32)cc1 | -5.5% | –

Row | SMILES | inhibition at 20 µM (3T3-L1 [1]) | further results
21 | Cc1ccc(S(=O)(=O)N(Cc2cn(Cc3ccccc3)nn2)Cc2cn(S(=O)(=O)c3ccc(C)cc3)c3ccccc23)cc1 | 3.4% | –
22 | Cc1ccc(S(=O)(=O)N(Cc2cn(Cc3ccccc3Cl)nn2)Cc2cn(S(=O)(=O)c3ccc(C)cc3)c3ccccc23)cc1 | -4.8% | –
23 | Cc1ccc(S(=O)(=O)n2cc(CN(Cc3cn(Cc4cc(F)ccc4F)nn3)S(C)(=O)=O)c3ccccc32)cc1 | 3.4% | –
24 | CC(C)OC(=O)C(C)(C)Oc1ccc(C(=O)c2ccc(Cl)cc2)cc1 | – | Activity (Syrian golden hamster [3]): Active; Activity (Syrian golden hamster [4]): Active; Activity (Syrian golden hamster [5]): Active; Activity (Syrian golden hamster [6]): Active; Activity (Syrian golden hamster [7]): Active; Activity (Syrian golden hamster [8]): Active; Activity (Syrian golden hamster [9]): Active; Activity (Syrian golden hamster [10]): Active
25 | COc1ccc(Cn2cc(CN(Cc3cn(S(=O)(=O)c4ccc(C)cc4)c4ccccc34)S(=O)(=O)c3ccc(C)cc3)nn2)cc1 | 1% | –
26 | Cc1ccc(S(=O)(=O)n2cc(CN(Cc3ccccc3)Cc3cccc(F)c3F)c3ccccc32)cc1 | -13.1% | –
27 | Cc1ccc(S(=O)(=O)N(Cc2cn(Cc3ccc(F)cc3F)nn2)Cc2c(C)c3ccccc3n2S(=O)(=O)c2ccc(C)cc2)cc1 | -22% | –
28 | Cc1ccc(S(=O)(=O)n2cc(CN(Cc3cn(Cc4ccc(F)cc4)nn3)S(=O)(=O)c3ccccc3)c3ccccc32)cc1 | -21% | –
29 | Fc1cccc(CNCc2ccccc2)c1F | -38.5% | –
30 | O=S(=O)(c1ccc(F)cc1)N(Cc1cccc(F)c1F)Cc1cn(S(=O)(=O)c2ccc(F)cc2)c2ccccc12 | -20% | –
31 | Cc1ccc(S(=O)(=O)n2cc(CN(Cc3cn(Cc4ccccc4)nn3)S(=O)(=O)c3ccccc3)c3ccccc32)cc1 | -18% | –
32 | Cc1ccc(S(=O)(=O)n2cc(CN(Cc3cn(Cc4ccc(F)cc4)nn3)S(C)(=O)=O)c3ccccc32)cc1 | -19.5% | –
33 | Cc1ccc(S(=O)(=O)N(Cc2cn(Cc3ccc(F)cc3F)nn2)Cc2cn(S(=O)(=O)c3ccc(C)cc3)c3ccccc23)cc1 | 12.3% | –
34 | Cc1ccc(S(=O)(=O)N(Cc2cccc(F)c2F)Cc2cn(S(=O)(=O)c3ccc(F)cc3)c3ccccc23)cc1 | -35% | –
35 | Cc1ccc(S(=O)(=O)n2c(CN(Cc3cn(Cc4ccc(F)cc4F)nn3)S(C)(=O)=O)c(C)c3ccccc32)cc1 | -20.8% | –
36 | Cc1ccc(S(=O)(=O)N(Cc2cccc(F)c2F)Cc2cn(S(=O)(=O)c3ccc(C)cc3)c3ccccc23)cc1 | -13.9% | –
37 | O=S(=O)(c1ccc(F)cc1)N(Cc1ccccc1)Cc1cccc(F)c1F | -81.9% | –
38 | Cc1ccc(S(=O)(=O)N(Cc2ccccc2)Cc2cccc(F)c2F)cc1 | -35.7% | –
39 | Cc1ccc(S(=O)(=O)n2cc(CN(Cc3cn(Cc4cc(F)ccc4F)nn3)S(=O)(=O)c3ccccc3)c3ccccc32)cc1 | -6.5% | –
